Data: ChEMBL document CHEMBL3526055, “Human metabolism of lapatinib, a dual kinase inhibitor: implications for hepatotoxicity” (Drug Metab Dispos, 2012)

Assays:
Type in all cases: ADME, organism-based
[1] = Drug level in healthy human feces treated with [14C]lapatinib at 250 mg, po administered as single dose by LC-MS/MS method; settings: in vivo
Plasma [2] = assay: Drug level in healthy human plasma treated with [14C]lapatinib at 250 mg, po administered as single dose by LC-MS/MS method; settings: in vivo
How it was run: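 Healthy volunteers (n=6) received a single 250 mg oral aqueous suspension of unlabeled plus [14C]-drug (89.1 μCi), fasted 10 h predose to ~4 h postdose. Samples were collected for 168 h. Plasma was extracted from 25 µl by protein precipitation with an isotope-labeled internal standard and quantified by validated LC/MS/MS over 5 to 5000 ng/ml. Medians were reported.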

[3] = Drug recovery in healthy female human feces at 250 mg, po administered as single dose; settings: read-out: Drug recovery
How it was run: (§1)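 Six healthy subjects (3 male, 3 female) received a single 250 mg oral [14C] suspension. Urine was collected in intervals and faeces were collected up to 168 h postdose. Faeces were homogenized as a water slurry and triplicate ~0.2 g aliquots combusted. Urine and plasma were counted directly by LSC with quench and background correction. Results are reported as median % of dose.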

Plasma [4] = assay: Drug metabolism in healthy human plasma assessed as 5-(4-(3-chloro-4-(3-fluorobenzyloxy)phenylamino)quinazolin-6-yl)furan-2-carbaldehyde formation at 250 mg, po administered as single dose by LC-MS/MS method; settings: in vivo
How it was run: (§2)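 Pooled plasma from subjects given a single 250 mg oral [14C] suspension was extracted (>90% recovery) and run on a C18 HPLC column at 45 °C. Positive-ion ESI single-quadrupole LC/MS used full scan m/z 100 to 900, with UV at 277 nm. Faeces were extracted with ethanol:acetonitrile:sample (3:3:1) for radio-HPLC profiling with off-line LSC fractions and nanoelectrospray MS.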

[5] = Drug metabolism in healthy human feces assessed as 6-(5-(aminomethyl)furan-2-yl)-N-(3-chloro-4-(3-fluorobenzyloxy)phenyl)quinazolin-4-amine formation at 250 mg, po administered as single dose by LC-MS/MS method; settings: in vivo; how it was run: as §2
[6] = Drug recovery in healthy human feces at 250 mg, po administered as single dose after 0 to 24 hrs; settings: read-out: Drug recovery; how it was run: as §1
[7] = Drug recovery in healthy human urine at 250 mg, po administered as single dose; settings: read-out: Drug recovery; how it was run: as §1
[8] = Drug recovery in healthy human urine at 250 mg, po administered as single dose after 0 to 96 hrs; settings: read-out: Drug recovery; how it was run: as §1
[9] = Drug recovery in healthy human feces at 250 mg, po administered as single dose after 0 to 72 hrs; settings: read-out: Drug recovery; how it was run: as §1
Homo sapiens = assay: Total drug recovery in healthy human at 250 mg, po administered as single dose after 0 to 168 hrs; settings: in vivo; how it was run: as §1
[10] = Total drug recovery in healthy human at 250 mg, po administered as single dose; settings: in vivo, read-out: Drug recovery; how it was run: as §1
[11] = Drug recovery in healthy human feces at 250 mg, po administered as single dose after 0 to 48 hrs; settings: read-out: Drug recovery; how it was run: as §1
Plasma [12] = assay: Drug metabolism in healthy human plasma assessed as N-(3-chloro-4-(3-fluorobenzyloxy)phenyl)-6-(5-((hydroxy(2-(methylsulfonyl)ethyl)amino)methyl)furan-2-yl)quinazolin-4-amine formation at 250 mg, po administered as single dose by LC-MS/MS method; settings: in vivo; how it was run: as §2
[13] = Drug recovery in healthy human feces at 250 mg, po administered as single dose after 0 to 144 hrs; settings: read-out: Drug recovery; how it was run: as §1
[14] = Total drug recovery in healthy female human at 250 mg, po administered as single dose; settings: in vivo, read-out: Drug recovery; how it was run: as §1
[15] = Drug recovery in healthy human urine at 250 mg, po administered as single dose after 0 to 168 hrs; settings: read-out: Drug recovery; how it was run: as §1
Plasma [16] = assay: Drug metabolism in healthy human plasma assessed as 1-(5-(4-(3-chloro-4-(3-fluorobenzyloxy)phenylamino)quinazolin-6-yl)furan-2-yl)-N-(2-(methylsulfonyl)ethylidene)methanamine oxide formation at 250 mg, po administered as single dose by LC-MS/MS method; settings: in vivo; how it was run: as §2
[17] = Drug recovery in healthy human feces at 250 mg, po administered as single dose after 0 to 96 hrs; settings: read-out: Drug recovery; how it was run: as §1
[18] = Drug recovery in healthy human urine at 250 mg, po administered as single dose after 0 to 24 hrs; settings: read-out: Drug recovery; how it was run: as §1
Plasma [19] = assay: Drug metabolism in healthy human plasma assessed as 5-(4-(3-chloro-4-(3-fluorobenzyloxy)phenylamino)quinazolin-6-yl)furan-2-carboxylic acid formation at 250 mg, po administered as single dose by LC-MS/MS method; settings: in vivo; how it was run: as §2
[20] = Drug recovery in healthy female human urine at 250 mg, po administered as single dose; settings: read-out: Drug recovery; how it was run: as §1
[21] = Drug recovery in healthy male human feces at 250 mg, po administered as single dose; settings: read-out: Drug recovery; how it was run: as §1
[22] = Drug level in healthy human feces at 250 mg, po administered as single dose by LC-MS/MS method; settings: read-out: Drug uptake
[23] = Drug recovery in healthy human urine at 250 mg, po administered as single dose after 0 to 120 hrs; settings: read-out: Drug recovery; how it was run: as §1
[24] = Total drug recovery in healthy male human at 250 mg, po administered as single dose; settings: in vivo, read-out: Drug recovery; how it was run: as §1
[25] = Drug recovery in healthy human feces at 250 mg, po administered as single dose after 0 to 120 hrs; settings: read-out: Drug recovery; how it was run: as §1
[26] = Drug recovery in healthy human urine at 250 mg, po administered as single dose after 0 to 72 hrs; settings: read-out: Drug recovery; how it was run: as §1
[27] = Drug recovery in healthy human feces at 250 mg, po administered as single dose after 0 to 168 hrs; settings: read-out: Drug recovery; how it was run: as §1
Plasma [28] = assay: Drug recovery in healthy human plasma at 250 mg, po administered as single dose; settings: in vivo
Plasma [29] = assay: Drug metabolism in healthy human plasma assessed as (Z)-5-(4-(3-chloro-4-(3-fluorobenzyloxy)phenylamino)quinazolin-6-yl)furan-2-carbaldehyde oxime formation at 250 mg, po administered as single dose by LC-MS/MS method; settings: in vivo; how it was run: as §2
[30] = Drug recovery in healthy human urine at 250 mg, po administered as single dose after 0 to 144 hrs; settings: read-out: Drug recovery; how it was run: as §1
Plasma [31] = assay: Drug metabolism in healthy human plasma assessed as N-((5-(4-(3-chloro-4-(3-fluorobenzyloxy)phenylamino)quinazolin-6-yl)furan-2-yl)methylene)-2-(methylsulfonyl)ethanamine oxide formation at 250 mg, po administered as single dose by LC-MS/MS method; settings: in vivo; how it was run: as §2
Plasma [32] = assay: Drug metabolism in healthy human plasma assessed as 2-chloro-4-(6-(5-((2-(methylsulfonyl)ethylamino)methyl)furan-2-yl)quinazolin-4-ylamino)phenol formation at 250 mg, po administered as single dose by LC-MS/MS method; settings: in vivo; how it was run: as §2
Plasma [33] = assay: Drug metabolism in healthy human plasma assessed as 4-(3-chloro-4-hydroxyphenylamino)-6-(5-((2-(methylsulfonyl)ethylamino)methyl)furan-2-yl)quinazolin-2-ol formation at 250 mg, po administered as single dose by LC-MS/MS method; settings: in vivo; how it was run: as §2
[34] = Drug recovery in healthy male human urine at 250 mg, po administered as single dose; settings: read-out: Drug recovery; how it was run: as §1
Plasma [35] = assay: Drug metabolism in healthy human plasma assessed as (E)-5-(4-(3-chloro-4-(3-fluorobenzyloxy)phenylamino)quinazolin-6-yl)furan-2-carbaldehyde oxime formation at 250 mg, po administered as single dose by LC-MS/MS method; settings: in vivo; how it was run: as §2
[36] = Drug recovery in healthy human urine at 250 mg, po administered as single dose after 0 to 48 hrs; settings: read-out: Drug recovery; how it was run: as §1

## O=C(O)c1ccc(-c2ccc3ncnc(Nc4ccc(OCc5cccc(F)c5)c(Cl)c4)c3c2)o1
[1]
  Drug uptake: 14%
Plasma [2]
  Drug metabolism: metabolite_detected

## CS(=O)(=O)CC[n+]1cc([O-])ccc1-c1ccc2ncnc(Nc3ccc(OCc4cccc(F)c4)c(Cl)c3)c2c1
[1]
  Drug metabolism: metabolite_detected

## CS(=O)(=O)CCNCc1ccc(-c2ccc3ncn[14c](Nc4ccc(OCc5cccc(F)c5)c(Cl)c4)c3c2)o1.Cc1ccc(S(=O)(=O)O)cc1.O
[3]
  dose excreted: 89.9%
Plasma [4]
  Drug metabolism: metabolite_detected
[5]
  Drug metabolism: metabolite_detected
[6]
  dose excreted: 10.5%
[7]
  dose excreted: 1.15%
[8]
  dose excreted: 1.16%
[9]
  dose excreted: 74.9%
Homo sapiens
  Drug recovery: 93.1%
[10]
  dose excreted: 93%
[11]
  dose excreted: 45.3%
Plasma [12]
  Drug metabolism: metabolite_detected
[13]
  dose excreted: 91.4%
[14]
  dose excreted: 91.5%
[15]
  dose excreted: 1.16%
Plasma [16]
  Drug metabolism: metabolite_detected
[17]
  dose excreted: 78.4%
[18]
  dose excreted: 1.01%
Plasma [19]
  Drug metabolism: metabolite_detected
[20]
  dose excreted: 1.3%
[21]
  dose excreted: 93.6%
[22]
  dose excreted: 27%
[23]
  dose excreted: 1.16%
[24]
  dose excreted: 94.6%
[25]
  dose excreted: 90.8%
[26]
  dose excreted: 1.16%
[27]
  dose excreted: 91.8%
Plasma [28]
  Drug recovery: > 90%
Plasma [29]
  Drug metabolism: metabolite_detected
[30]
  dose excreted: 1.16%
Plasma [31]
  Drug metabolism: metabolite_detected
Plasma [32]
  Drug metabolism: metabolite_not_detected
Plasma [33]
  Drug metabolism: metabolite_not_detected
[34]
  dose excreted: 1%
Plasma [35]
  Drug metabolism: metabolite_detected
[36]
  dose excreted: 1.16%

## CS(=O)(=O)CCNCc1ccc(-c2ccc3ncnc(Nc4ccc(O)c(Cl)c4)c3c2)o1
[1]
  Drug uptake: 3.9%

## Oc1ccc(-c2ccc3ncnc(Nc4ccc(OCc5cccc(F)c5)c(Cl)c4)c3c2)nc1
[1]
  Drug uptake: 6.3%

## CS(=O)(=O)CCN(O)Cc1ccc(-c2ccc3ncnc(Nc4ccc(OCc5cccc(F)c5)c(Cl)c4)c3c2)o1
Plasma [2]
  Drug metabolism: metabolite_detected

## O/N=C/c1ccc(-c2ccc3ncnc(Nc4ccc(OCc5cccc(F)c5)c(Cl)c4)c3c2)o1
Plasma [2]
  Drug metabolism: metabolite_detected

## CS(=O)(=O)CCNCc1ccc(-c2ccc3nc(O)nc(Nc4ccc(O)c(Cl)c4)c3c2)o1
[1]
  Drug uptake: 3.3%

## NCc1ccc(-c2ccc3ncnc(Nc4ccc(OCc5cccc(F)c5)c(Cl)c4)c3c2)o1
[1]
  Drug metabolism: metabolite_detected

## CS(=O)(=O)CC/[N+]([O-])=C/c1ccc(-c2ccc3ncnc(Nc4ccc(OCc5cccc(F)c5)c(Cl)c4)c3c2)o1
Plasma [2]
  Drug metabolism: metabolite_detected

## CS(=O)(=O)C/C=[N+](/[O-])Cc1ccc(-c2ccc3ncnc(Nc4ccc(OCc5cccc(F)c5)c(Cl)c4)c3c2)o1
Plasma [2]
  Drug metabolism: metabolite_detected

## O/N=C\c1ccc(-c2ccc3ncnc(Nc4ccc(OCc5cccc(F)c5)c(Cl)c4)c3c2)o1
Plasma [2]
  Drug metabolism: metabolite_detected

## O=Cc1ccc(-c2ccc3ncnc(Nc4ccc(OCc5cccc(F)c5)c(Cl)c4)c3c2)o1
Plasma [2]
  Drug metabolism: metabolite_detected
